Measured values from PMC7825275 (Cancer chemotherapy and pharmacology, 2019).

How the values were obtained:
[1] = Reported veliparib half-life; type: in vivo, human; settings: for a 6.1 h half-life
[2] = test system: patients; settings: out of 35 patients enrolled, with oral daily cyclophosphamide; cited from earlier work
[3] = test system: patients with advanced solid tumors; type: in vivo, human
How it was run: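 Standard 3+3 escalation with modified Fibonacci steps. Oral veliparib was given every 12 h on days 1–7 of 21-day cycles, with IV carboplatin/paclitaxel on day 3. For the first 46 patients, cycle 1 was chemotherapy alone and DLT was scored in cycle 2; afterwards all three agents were given in cycle 1, which was the DLT cycle. Growth factors were barred in cycles 1–2. MTD was the highest dose with ≤1/6 DLTs.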

[4] = test system: previously untreated non-small cell lung cancer; settings: with carboplatin (AUC=6) plus paclitaxel (200 mg/m^2), Japanese patients; cited from earlier work
[5] = test system: advanced solid malignancies; test: Tumor response by RECIST 1.0, veliparib with carboplatin and paclitaxel; type: in vivo, human
How it was run: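 Tumor response followed RECIST 1.0 on CT or MRI. Scans were done every 2 cycles; for the first 46 subjects, the first scan was after cycle 3 and then every 2 cycles. Oral veliparib was given twice daily on days 1–7, with IV carboplatin/paclitaxel, in 21-day cycles, up to 6 cycles recommended.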

[6] = test system: patients; settings: with topotecan 0.6 mg on days 1-5; profound myelosuppression; cited from earlier work
[7] = Veliparib plasma pharmacokinetics; type: in vivo, human
[8] = Adenoid cystic of lung, 1 evaluable, with carboplatin and paclitaxel
[9] = Adrenalcortical carcinoma, 1 evaluable, with carboplatin and paclitaxel
[10] = All Patients, 67 evaluable, with carboplatin and paclitaxel
[11] = Ampulla of Vater, 1 evaluable, with carboplatin and paclitaxel
[12] = Bladder, 6 evaluable, with carboplatin and paclitaxel
[13] = Breast, 13 evaluable, with carboplatin and paclitaxel
[14] = Carcinoma of unknown origin, 3 evaluable, with carboplatin and paclitaxel
[15] = Cervix, 1 evaluable, with carboplatin and paclitaxel
[16] = Cholangiocarcinoma, 2 evaluable, with carboplatin and paclitaxel
[17] = Esophageal, 2 evaluable, with carboplatin and paclitaxel
[18] = Head & Neck, 8 evaluable, with carboplatin and paclitaxel
[19] = Level 1: veliparib 10 mg BID, carboplatin AUC 6, paclitaxel 150 mg/m^2, 5 evaluable
[20] = Level 4: veliparib 40 mg BID, carboplatin AUC 6, paclitaxel 175 mg/m^2, 3 evaluable
[21] = Level 5: veliparib 40 mg BID, carboplatin AUC 6, paclitaxel 200 mg/m^2, 12 evaluable
[22] = Level 7B: veliparib 100 mg BID, carboplatin AUC 6, paclitaxel 200 mg/m^2, 14 evaluable
[23] = Level 8: veliparib 120 mg BID, carboplatin AUC 6, paclitaxel 200 mg/m^2, 8 evaluable
[24] = Lung, 16 evaluable, with carboplatin and paclitaxel
[25] = Melanoma, 9 evaluable, with carboplatin and paclitaxel
[26] = Myxoid chondrosarcoma, 1 evaluable, with carboplatin and paclitaxel
[27] = Prostate, 1 evaluable, with carboplatin and paclitaxel
[28] = Stomach, 1 evaluable, with carboplatin and paclitaxel
[29] = Uterine, 1 evaluable, with carboplatin and paclitaxel
[30] = patients, oral veliparib 10-120 mg BID

Which results are given for `C[C@]1(c2nc3c(C(N)=O)cccc3[nH]2)CCCN1` [veliparib]?
expected accumulation ratio by day 3 based on reported half-life [1]: 1.34; partial responses [2]: seven; patients with dose-limiting toxicities during DLT observation cycle ([3]; all dose levels): 8 patients; DLTs at dose level 7 ([3]; veliparib 80 mg bid): 1/6; DLTs at the MAD, patients with DLT of evaluable patients ([3]; veliparib 120 mg BID, paclitaxel 200 mg/m^2, carboplatin AUC 6, febrile neutropenia, hyponatremia): 2 of 7; maximum administered dose (MAD), veliparib dose ([3]; with paclitaxel 200 mg/m^2 and carboplatin AUC 6 (dose level 8)): 120 mg BID; MTD, veliparib dose [4]: 120 mg; CR [5, 8]: 0; ORR [5, 8]: 0/1 (0%); PD [5, 8]: 0; PR [5, 8]: 0; CR [5, 9]: 0; ORR [5, 9]: 0/1 (0%); PD [5, 9]: 1; PR [5, 9]: 0; CR [5, 10]: 5; ORR [5, 10]: 27/67 (40%); PD [5, 10]: 8; CR [5, 11]: 0; ORR [5, 11]: 0/1 (0%); PD [5, 11]: 0; PR [5, 11]: 0; CR [5, 12]: 1; ORR [5, 12]: 3/6 (50%); PD [5, 12]: 1; PR [5, 12]: 2; CR [5, 13]: 3; ORR [5, 13]: 9/13 (69%); PD [5, 13]: 2; PR [5, 13]: 6; CR [5, 14]: 0; ORR [5, 14]: 1/3 (33%); PD [5, 14]: 0; PR [5, 14]: 1; CR [5, 15]: 0; ORR [5, 15]: 0/1 (0%); PD [5, 15]: 1; PR [5, 15]: 0; CR [5, 16]: 0; ORR [5, 16]: 0/2 (0%); PD [5, 16]: 0; PR [5, 16]: 0; CR [5, 17]: 0; ORR [5, 17]: 0/2 (0%); PD [5, 17]: 0; PR [5, 17]: 0; CR [5, 18]: 0; ORR [5, 18]: 3/8 (38%); PD [5, 18]: 0; PR [5, 18]: 3; CR [5, 19]: 0; ORR [5, 19]: 2/5 (40%); PD [5, 19]: 1; PR [5, 19]: 2; CR [5, 20]: 0; ORR [5, 20]: 1/3 (33%); PD [5, 20]: 0; PR [5, 20]: 1; CR [5, 21]: 2; ORR [5, 21]: 6/12 (50%); PD [5, 21]: 1; PR [5, 21]: 4; CR [5, 22]: 0; ORR [5, 22]: 3/14 (21%); PD [5, 22]: 3; PR [5, 22]: 3; CR [5, 23]: 0; ORR [5, 23]: 4/8 (50%); PD [5, 23]: 1; PR [5, 23]: 4; CR [5, 24]: 1; ORR [5, 24]: 7/16 (44%); PD [5, 24]: 2; PR [5, 24]: 6; CR [5, 25]: 0; ORR [5, 25]: 1/9 (11%); PD [5, 25]: 1; PR [5, 25]: 1; CR [5, 26]: 0; ORR [5, 26]: 0/1 (0%); PD [5, 26]: 0; PR [5, 26]: 0; CR [5, 27]: 0; ORR [5, 27]: 1/1 (100%); PD [5, 27]: 0; PR [5, 27]: 1; CR [5, 28]: 0; ORR [5, 28]: 1/1 (100%); PD [5, 28]: 0; PR [5, 28]: 1; CR [5, 29]: 0; ORR [5, 29]: 1/1 (100%); PD [5, 29]: 0; PR [5, 29]: 1; MTD, veliparib dose [6]: 10 mg bid; AUC on day 3 in the presence of carboplatin and paclitaxel (AUC0-12) vs day 1 veliparib alone (AUC0-inf) ([7]; P=0.049 by exact Wilcoxon): barely significantly lower than expected; Cmax in the absence vs presence of carboplatin and paclitaxel ([7]; day 1 vs day 3): similar; expected accumulation ratio by day 3 based on observed half-life ([7]; for a 5.1 h half-life, not observed for Cmax nor AUC): 1.20; half-life ([7]; human, plasma, po): 5.1 h; apparent clearance [7, 30]: 27.5 L/h; exposure versus dose [7, 30]: increase linearly with dose
